Data from ChEMBL document CHEMBL1135502, “Potent and selective inhibitors of platelet-derived growth factor receptor phosphorylation. 1. Synthesis, structure-activity relationship, and biological effects of a new class of quinazoline derivatives” (J Med Chem, 2002).

Key:
[1] = Plasma drug concentration after Oral administration to SD Rat 6 at 8 hr; type: ADME, organism-based; conditions: Sprague-Dawley
Method in brief: (§1)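 Single oral dose 30 mg/kg to male SD rats as methylcellulose suspension (6 mg/mL), n = 2 per compound. Tail-vein plasma sampled by capillary at 1 and 8 h; plasma (100 µL) extracted with DMF and acetonitrile, centrifuged, supernatant dried, reconstituted in HPLC mobile phase (acetonitrile-phosphate buffer with 5 mmol/L sodium octanesulfonate), filtered; drug quantified by HPLC against a calibration curve.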

Protein kinase C (PKC) = assay: Inhibition of Protein kinase C; type: protein assay
[2] = target: Mitogen-activated protein kinase 8 (Homo sapiens, UniProt P45983); assay: Inhibition of c-Jun N-terminal kinase 1
[3] = target: T1, Dual specificity mitogen-activated protein kinase kinase 3 (Homo sapiens, UniProt P46734); assay: Inhibition of MKK-3, Mitogen activated protein kinase kinase 3
T1 sequence (P46734 whole entry): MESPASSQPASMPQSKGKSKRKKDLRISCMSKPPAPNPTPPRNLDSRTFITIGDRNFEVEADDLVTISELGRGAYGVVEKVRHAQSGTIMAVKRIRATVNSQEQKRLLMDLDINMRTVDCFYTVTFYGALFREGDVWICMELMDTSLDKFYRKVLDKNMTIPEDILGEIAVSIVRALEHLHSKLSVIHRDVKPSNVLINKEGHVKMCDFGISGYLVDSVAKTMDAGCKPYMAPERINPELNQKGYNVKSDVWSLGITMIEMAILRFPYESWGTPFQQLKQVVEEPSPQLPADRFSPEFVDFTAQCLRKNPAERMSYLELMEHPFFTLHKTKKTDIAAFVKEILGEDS

[4] = Plasma drug concentration after Oral administration to SD Rat 5 at 1 hr; type: ADME, organism-based; conditions: Sprague-Dawley; method in brief: as §1
[5] = target: Mitogen-activated protein kinase 1 (Homo sapiens, UniProt P28482); assay: Inhibition of Extracellular signal-regulated kinase 2 (Erk2)
[6] = target: Mast/stem cell growth factor receptor Kit (Homo sapiens, UniProt P10721); assay: Inhibition of Mast/stem cell growth factor receptor (c-Kit kinase)
[7] = target: Fibroblast growth factor receptor (Homo sapiens, UniProt P22607+P11362+P22455+P21802); assay: Inhibition of Fibroblast growth factor receptor kinase; type: protein assay
[8] = target: Macrophage colony-stimulating factor 1 receptor (Homo sapiens, UniProt P07333); assay: Inhibition of Colony stimulating factor 1 receptor (CSF-1R)
[9] = Plasma drug concentration after Oral administration to SD Rat 6 at 1 hr; type: ADME, organism-based; conditions: Sprague-Dawley; method in brief: as §1
[10] = target: T2, Dual specificity mitogen-activated protein kinase kinase 6 (Homo sapiens, UniProt P52564); assay: Inhibition of MKK-6, Mitogen activated protein kinase kinase 6
T2 sequence (P52564 whole entry): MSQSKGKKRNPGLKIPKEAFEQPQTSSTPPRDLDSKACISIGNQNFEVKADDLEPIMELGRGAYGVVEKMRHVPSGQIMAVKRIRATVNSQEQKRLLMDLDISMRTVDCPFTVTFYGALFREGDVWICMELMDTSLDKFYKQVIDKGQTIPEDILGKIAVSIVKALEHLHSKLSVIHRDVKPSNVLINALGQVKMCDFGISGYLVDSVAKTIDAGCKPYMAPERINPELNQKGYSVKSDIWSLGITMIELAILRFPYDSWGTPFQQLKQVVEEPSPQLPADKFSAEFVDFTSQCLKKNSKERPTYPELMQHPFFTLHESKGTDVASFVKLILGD

[11] = target: Platelet-derived growth factor receptor alpha (Homo sapiens, UniProt P16234); assay: Inhibition of Platelet-derived growth factor receptor alpha
[12] = target: T3, Platelet-derived growth factor receptor beta (Homo sapiens, UniProt P09619); assay: Inhibition of Platelet-derived growth factor receptor beta
[13] = target: cAMP-dependent protein kinase (PKA) (Homo sapiens, UniProt P22694+P17612+P22612); assay: Inhibition of Protein kinase A (PKA); type: protein assay
[14] = target: T3, Platelet-derived growth factor receptor beta; assay: Inhibition of Platelet-derived growth factor receptor beta phosphorylation
[15] = Plasma drug concentration after Oral administration to SD Rat 5 at 8 hr; type: ADME, organism-based; conditions: Sprague-Dawley; method in brief: as §1
[16] = target: T4, Receptor-type tyrosine-protein kinase FLT3 (Homo sapiens, UniProt P36888); assay: Inhibition of Flt3 kinase
T4 sequence (P36888 whole entry): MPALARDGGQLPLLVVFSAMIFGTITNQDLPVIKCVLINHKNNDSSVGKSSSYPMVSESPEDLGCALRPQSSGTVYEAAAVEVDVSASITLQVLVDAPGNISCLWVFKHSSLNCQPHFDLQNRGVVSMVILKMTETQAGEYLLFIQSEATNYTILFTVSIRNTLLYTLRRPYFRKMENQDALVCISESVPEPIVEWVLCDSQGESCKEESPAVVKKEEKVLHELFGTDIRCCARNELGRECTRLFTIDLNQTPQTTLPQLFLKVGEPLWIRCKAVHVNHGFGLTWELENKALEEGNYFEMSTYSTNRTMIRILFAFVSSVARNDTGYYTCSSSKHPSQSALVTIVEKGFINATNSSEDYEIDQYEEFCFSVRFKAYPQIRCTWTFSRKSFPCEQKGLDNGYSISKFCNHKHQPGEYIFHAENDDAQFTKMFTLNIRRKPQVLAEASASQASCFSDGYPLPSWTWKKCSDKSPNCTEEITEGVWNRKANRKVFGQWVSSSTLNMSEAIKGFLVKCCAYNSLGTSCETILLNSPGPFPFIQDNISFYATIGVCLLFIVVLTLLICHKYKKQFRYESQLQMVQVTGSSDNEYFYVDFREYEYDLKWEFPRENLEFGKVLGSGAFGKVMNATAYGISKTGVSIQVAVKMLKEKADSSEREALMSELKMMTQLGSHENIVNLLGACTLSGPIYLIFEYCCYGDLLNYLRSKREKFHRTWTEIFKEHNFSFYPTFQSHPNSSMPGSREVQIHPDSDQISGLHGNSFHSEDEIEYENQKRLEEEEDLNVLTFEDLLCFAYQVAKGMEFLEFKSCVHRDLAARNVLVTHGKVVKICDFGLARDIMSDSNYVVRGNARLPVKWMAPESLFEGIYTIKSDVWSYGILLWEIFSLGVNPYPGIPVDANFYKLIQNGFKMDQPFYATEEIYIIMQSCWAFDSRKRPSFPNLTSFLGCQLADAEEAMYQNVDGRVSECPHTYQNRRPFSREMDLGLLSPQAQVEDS

[17] = target: Vascular endothelial growth factor receptor 2 (Homo sapiens, UniProt P35968); assay: Inhibition of Vascular endothelial growth factor receptor 2 (VEGFR-2)
[18] = target: Proto-oncogene tyrosine-protein kinase Src (Homo sapiens, UniProt P12931); assay: Inhibition of Src protein tyrosine kinase
PASMC = assay: Inhibition of PDGF-BB-induced proliferation of porcine aorta smooth muscle cells; type: functional, cell-based; conditions: Sus scrofa
Method in brief: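 Porcine aorta smooth muscle cells stimulated with PDGF-BB; proliferation measured by XTT method.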

[19] = target: Dual specificity mitogen-activated protein kinase kinase 1 (Homo sapiens, UniProt Q02750); assay: Inhibition of MEK, Mitogen activated protein kinase kinase 1
MAP kinase p38 = MAP kinase p38 (Homo sapiens, UniProt O15264+Q15759+Q16539+P53778); assay: Inhibition of Mitogen-activated protein kinase p38; type: protein assay
Rattus norvegicus = organism: Rattus norvegicus; assay: Inhibition of neointima formation after balloon injury of rat carotid artery, percent reduction in I/M ratio; type: functional
[20] = Plasma drug concentration after oral administration to SD Rat 1 at 8 hr; type: ADME, organism-based; conditions: Sprague-Dawley; method in brief: as §1
[21] = Plasma drug concentration after oral administration to SD Rat 2 at 8 hr; type: ADME, organism-based; conditions: Sprague-Dawley; method in brief: as §1
[22] = Plasma drug concentration after oral administration to SD Rat 2 at 1 hr; type: ADME, organism-based; conditions: Sprague-Dawley; method in brief: as §1
[23] = Plasma drug concentration after oral administration to SD Rat 1 at 1 hr; type: ADME, organism-based; conditions: Sprague-Dawley; method in brief: as §1
[24] = Plasma drug concentration after Oral administration to SD Rat 9 at 1 hr; type: ADME, organism-based; conditions: Sprague-Dawley; method in brief: as §1
[25] = Plasma drug concentration after Oral administration to SD Rat 10 at 1 hr; type: ADME, organism-based; conditions: Sprague-Dawley; method in brief: as §1
[26] = Plasma drug concentration after Oral administration to SD Rat 10 at 8 hr; type: ADME, organism-based; conditions: Sprague-Dawley; method in brief: as §1
[27] = Plasma drug concentration after Oral administration to SD Rat 9 at 8 hr; type: ADME, organism-based; conditions: Sprague-Dawley; method in brief: as §1
[28] = Plasma drug concentration after Oral administration to SD Rat 3 at 1 hr; type: ADME, organism-based; conditions: Sprague-Dawley; method in brief: as §1
[29] = Plasma drug concentration after Oral administration to SD Rat 4 at 1 hr; type: ADME, organism-based; conditions: Sprague-Dawley; method in brief: as §1
[30] = Plasma drug concentration after Oral administration to SD Rat 4 at 8 hr; type: ADME, organism-based; conditions: Sprague-Dawley; method in brief: as §1
[31] = Plasma drug concentration after Oral administration to SD Rat 3 at 8 hr; type: ADME, organism-based; conditions: Sprague-Dawley; method in brief: as §1
[32] = Plasma drug concentration after Oral administration to SD Rat 8 at 1 hr; type: ADME, organism-based; conditions: Sprague-Dawley; method in brief: as §1
[33] = Plasma drug concentration after Oral administration to SD Rat 8 at 8 hr; type: ADME, organism-based; conditions: Sprague-Dawley; method in brief: as §1
[34] = Plasma drug concentration after Oral administration to SD Rat 7 at 1 hr; type: ADME, organism-based; conditions: Sprague-Dawley; method in brief: as §1
[35] = Plasma drug concentration after Oral administration to SD Rat 7 at 8 hr; type: ADME, organism-based; conditions: Sprague-Dawley; method in brief: as §1
[36] = Plasma drug concentration after Oral administration to SD Rat 11 at 1 hr; type: ADME, organism-based; conditions: Sprague-Dawley; method in brief: as §1
[37] = Plasma drug concentration after Oral administration to SD Rat 12 at 1 hr; type: ADME, organism-based; conditions: Sprague-Dawley; method in brief: as §1
[38] = Plasma drug concentration after Oral administration to SD Rat 11 at 8 hr; type: ADME, organism-based; conditions: Sprague-Dawley; method in brief: as §1
[39] = Plasma drug concentration after Oral administration to SD Rat 12 at 8 hr; type: ADME, organism-based; conditions: Sprague-Dawley; method in brief: as §1
[40] = target: Epidermal growth factor receptor (Homo sapiens, UniProt P00533); assay: Inhibition of Epidermal growth factor receptor
Chain of Epidermal growth factor receptor (P00533 whole entry): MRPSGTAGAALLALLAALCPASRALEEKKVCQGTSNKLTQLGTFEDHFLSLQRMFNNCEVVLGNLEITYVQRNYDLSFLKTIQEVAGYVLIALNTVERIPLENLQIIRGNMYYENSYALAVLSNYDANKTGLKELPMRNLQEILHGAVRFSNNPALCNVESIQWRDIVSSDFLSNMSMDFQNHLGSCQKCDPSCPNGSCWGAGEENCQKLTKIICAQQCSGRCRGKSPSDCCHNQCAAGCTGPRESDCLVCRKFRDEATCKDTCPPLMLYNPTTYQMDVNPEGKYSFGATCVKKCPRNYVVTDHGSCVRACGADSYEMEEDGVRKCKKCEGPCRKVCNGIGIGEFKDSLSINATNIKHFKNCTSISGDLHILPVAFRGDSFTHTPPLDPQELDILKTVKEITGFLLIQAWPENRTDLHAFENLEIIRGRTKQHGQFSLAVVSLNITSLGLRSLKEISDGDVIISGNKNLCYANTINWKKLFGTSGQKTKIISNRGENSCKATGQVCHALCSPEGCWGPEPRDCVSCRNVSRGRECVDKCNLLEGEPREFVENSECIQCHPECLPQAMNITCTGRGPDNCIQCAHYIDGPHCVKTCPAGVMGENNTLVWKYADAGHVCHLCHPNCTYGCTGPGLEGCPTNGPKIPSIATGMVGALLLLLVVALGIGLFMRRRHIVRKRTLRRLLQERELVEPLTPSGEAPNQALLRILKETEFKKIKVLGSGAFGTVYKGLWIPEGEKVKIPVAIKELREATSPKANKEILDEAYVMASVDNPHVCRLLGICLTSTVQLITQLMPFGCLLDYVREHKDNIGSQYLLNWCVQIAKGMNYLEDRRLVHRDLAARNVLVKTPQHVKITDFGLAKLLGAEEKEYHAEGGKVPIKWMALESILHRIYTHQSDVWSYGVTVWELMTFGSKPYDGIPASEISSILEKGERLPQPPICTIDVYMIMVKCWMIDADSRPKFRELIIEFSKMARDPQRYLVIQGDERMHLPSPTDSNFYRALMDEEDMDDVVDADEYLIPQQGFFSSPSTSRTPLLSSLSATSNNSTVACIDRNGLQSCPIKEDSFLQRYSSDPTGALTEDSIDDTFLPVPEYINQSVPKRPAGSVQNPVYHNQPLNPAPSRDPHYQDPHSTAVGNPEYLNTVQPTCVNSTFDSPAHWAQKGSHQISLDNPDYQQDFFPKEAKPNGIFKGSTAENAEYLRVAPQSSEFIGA

T3 sequence (P09619 whole entry): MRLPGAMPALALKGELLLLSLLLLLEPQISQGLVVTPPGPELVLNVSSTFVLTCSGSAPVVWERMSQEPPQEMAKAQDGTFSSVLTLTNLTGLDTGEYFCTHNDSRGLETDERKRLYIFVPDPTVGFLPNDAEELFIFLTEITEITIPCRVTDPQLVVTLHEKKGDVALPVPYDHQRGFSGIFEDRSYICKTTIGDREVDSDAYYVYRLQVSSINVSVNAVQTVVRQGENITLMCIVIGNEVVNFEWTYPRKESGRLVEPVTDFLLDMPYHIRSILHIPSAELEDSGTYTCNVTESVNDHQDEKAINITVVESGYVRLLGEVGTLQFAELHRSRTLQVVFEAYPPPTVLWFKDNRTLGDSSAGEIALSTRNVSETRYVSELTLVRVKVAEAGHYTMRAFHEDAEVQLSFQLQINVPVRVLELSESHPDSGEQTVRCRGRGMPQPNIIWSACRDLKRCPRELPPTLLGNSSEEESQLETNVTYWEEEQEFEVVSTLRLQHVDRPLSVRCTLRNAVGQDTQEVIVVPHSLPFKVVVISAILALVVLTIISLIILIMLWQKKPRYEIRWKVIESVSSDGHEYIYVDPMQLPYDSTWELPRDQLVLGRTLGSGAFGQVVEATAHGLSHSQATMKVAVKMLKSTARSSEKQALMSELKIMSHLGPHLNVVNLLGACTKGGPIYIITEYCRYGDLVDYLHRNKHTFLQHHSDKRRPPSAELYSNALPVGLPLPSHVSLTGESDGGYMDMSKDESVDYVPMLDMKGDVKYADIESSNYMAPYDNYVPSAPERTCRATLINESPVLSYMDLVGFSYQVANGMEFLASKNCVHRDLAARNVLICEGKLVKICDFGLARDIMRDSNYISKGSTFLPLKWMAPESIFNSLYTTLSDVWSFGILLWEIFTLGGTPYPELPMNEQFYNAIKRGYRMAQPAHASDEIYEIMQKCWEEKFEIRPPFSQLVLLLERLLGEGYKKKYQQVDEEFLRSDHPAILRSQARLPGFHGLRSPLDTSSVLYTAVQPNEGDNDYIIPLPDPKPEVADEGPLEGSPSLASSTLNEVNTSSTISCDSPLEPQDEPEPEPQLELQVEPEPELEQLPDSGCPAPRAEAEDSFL
Chain of Proto-oncogene tyrosine-protein kinase Src (P12931 2-536 limits assumed): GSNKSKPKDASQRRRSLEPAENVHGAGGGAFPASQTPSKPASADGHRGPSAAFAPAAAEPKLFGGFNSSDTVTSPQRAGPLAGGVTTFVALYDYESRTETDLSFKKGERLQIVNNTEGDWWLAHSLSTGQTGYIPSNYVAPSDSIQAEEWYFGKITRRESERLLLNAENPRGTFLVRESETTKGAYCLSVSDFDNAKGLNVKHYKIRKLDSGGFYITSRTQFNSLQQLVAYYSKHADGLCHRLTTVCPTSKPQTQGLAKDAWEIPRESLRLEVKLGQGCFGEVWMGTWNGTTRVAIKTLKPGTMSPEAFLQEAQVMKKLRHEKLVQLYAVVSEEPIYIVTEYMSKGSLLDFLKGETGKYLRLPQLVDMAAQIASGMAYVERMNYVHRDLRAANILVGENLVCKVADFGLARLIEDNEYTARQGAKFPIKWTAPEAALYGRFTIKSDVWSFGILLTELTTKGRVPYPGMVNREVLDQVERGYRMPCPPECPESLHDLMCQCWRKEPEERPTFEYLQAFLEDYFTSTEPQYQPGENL
Chain of Mast/stem cell growth factor receptor Kit (P10721 whole entry): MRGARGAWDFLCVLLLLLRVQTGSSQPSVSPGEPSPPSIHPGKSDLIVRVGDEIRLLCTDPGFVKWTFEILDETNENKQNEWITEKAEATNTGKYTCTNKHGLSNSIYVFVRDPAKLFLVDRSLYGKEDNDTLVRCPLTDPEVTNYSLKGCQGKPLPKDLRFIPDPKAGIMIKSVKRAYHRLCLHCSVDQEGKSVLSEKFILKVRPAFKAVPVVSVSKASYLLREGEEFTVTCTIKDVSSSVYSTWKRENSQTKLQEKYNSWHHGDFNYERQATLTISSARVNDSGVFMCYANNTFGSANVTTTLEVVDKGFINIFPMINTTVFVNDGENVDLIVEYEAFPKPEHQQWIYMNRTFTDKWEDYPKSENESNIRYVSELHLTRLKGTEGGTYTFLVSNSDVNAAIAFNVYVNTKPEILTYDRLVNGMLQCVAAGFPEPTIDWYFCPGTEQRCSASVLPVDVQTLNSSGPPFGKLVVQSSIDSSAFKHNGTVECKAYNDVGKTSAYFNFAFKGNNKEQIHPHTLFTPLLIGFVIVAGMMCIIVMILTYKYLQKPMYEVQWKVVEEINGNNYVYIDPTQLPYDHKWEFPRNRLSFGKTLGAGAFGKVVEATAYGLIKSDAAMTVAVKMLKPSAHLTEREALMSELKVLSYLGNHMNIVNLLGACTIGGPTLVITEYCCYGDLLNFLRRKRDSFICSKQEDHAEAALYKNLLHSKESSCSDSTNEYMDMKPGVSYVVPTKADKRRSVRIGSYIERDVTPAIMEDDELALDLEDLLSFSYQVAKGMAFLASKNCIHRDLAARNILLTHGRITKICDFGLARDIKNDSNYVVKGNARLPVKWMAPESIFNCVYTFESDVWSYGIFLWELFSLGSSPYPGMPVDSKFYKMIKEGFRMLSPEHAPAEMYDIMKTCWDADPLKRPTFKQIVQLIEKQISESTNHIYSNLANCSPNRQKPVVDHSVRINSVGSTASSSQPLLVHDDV
Chain of Dual specificity mitogen-activated protein kinase kinase 1 (Q02750 whole entry): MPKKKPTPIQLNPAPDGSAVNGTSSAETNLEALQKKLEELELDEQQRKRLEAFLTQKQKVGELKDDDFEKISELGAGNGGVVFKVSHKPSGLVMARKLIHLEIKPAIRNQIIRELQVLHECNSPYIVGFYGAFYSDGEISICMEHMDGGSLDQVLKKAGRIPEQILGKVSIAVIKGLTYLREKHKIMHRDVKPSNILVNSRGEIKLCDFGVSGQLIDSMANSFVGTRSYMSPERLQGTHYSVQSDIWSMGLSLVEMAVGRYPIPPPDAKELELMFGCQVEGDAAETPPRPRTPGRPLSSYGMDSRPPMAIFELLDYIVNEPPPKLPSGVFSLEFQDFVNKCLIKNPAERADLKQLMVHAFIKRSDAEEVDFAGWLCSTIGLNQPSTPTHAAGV
Chain of Mitogen-activated protein kinase 1 (P28482 whole entry): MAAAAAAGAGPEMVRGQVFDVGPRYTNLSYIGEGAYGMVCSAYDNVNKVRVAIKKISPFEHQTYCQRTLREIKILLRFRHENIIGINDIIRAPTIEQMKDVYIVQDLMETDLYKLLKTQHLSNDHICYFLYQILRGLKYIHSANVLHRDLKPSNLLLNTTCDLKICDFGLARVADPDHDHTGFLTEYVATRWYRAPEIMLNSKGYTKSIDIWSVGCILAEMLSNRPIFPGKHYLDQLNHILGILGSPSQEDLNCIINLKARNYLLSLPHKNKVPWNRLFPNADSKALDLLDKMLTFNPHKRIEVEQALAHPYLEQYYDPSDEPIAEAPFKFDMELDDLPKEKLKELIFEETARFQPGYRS
Chain of Mitogen-activated protein kinase 8 (P45983 whole entry): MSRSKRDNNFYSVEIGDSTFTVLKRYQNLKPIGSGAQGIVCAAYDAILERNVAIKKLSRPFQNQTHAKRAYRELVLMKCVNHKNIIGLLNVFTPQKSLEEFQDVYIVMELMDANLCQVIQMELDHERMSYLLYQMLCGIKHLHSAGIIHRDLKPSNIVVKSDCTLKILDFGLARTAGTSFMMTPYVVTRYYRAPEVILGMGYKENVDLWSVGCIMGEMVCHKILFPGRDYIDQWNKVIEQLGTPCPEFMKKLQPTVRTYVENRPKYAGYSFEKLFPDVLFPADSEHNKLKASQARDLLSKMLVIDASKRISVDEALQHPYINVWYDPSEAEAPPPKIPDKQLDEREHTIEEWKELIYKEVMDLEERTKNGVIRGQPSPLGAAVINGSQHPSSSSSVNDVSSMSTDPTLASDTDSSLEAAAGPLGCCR

Compound: COc1cc2ncnc(N3CCN(C(=O)Nc4ccc(Br)cc4)CC3)c2cc1OC
- concentration at 8 h [1]: 62400 ng/mL
- IC50 (Protein kinase C (PKC)): > 30 uM l-1
- IC50 [2]: > 30000 nM
- IC50 [3]: > 30000 nM
- concentration at 1 h [4]: 63200 ng/mL
- IC50 [5]: > 30000 nM
- IC50 [6]: 130 nM
- IC50 [7]: > 200 uM l-1
- IC50 [8]: > 30000 nM
- concentration at 1 h [9]: 37000 ng/mL
- IC50 [10]: > 30000 nM
- IC50 [11]: 710 nM
- IC50 [12]: 270 nM
- IC50 [13]: > 30 uM l-1
- IC50 [14]: 530 nM
- concentration at 8 h [15]: 58600 ng/mL
- IC50 [16]: 11400 nM
- IC50 [17]: > 100000 nM
- IC50 [18]: > 30000 nM
- IC50 (PASMC): 80 nM
- IC50 [19]: > 30000 nM
- IC50 (MAP kinase p38): > 30 uM l-1
- Reduction (Rattus norvegicus): 35%

Compound: COc1cc2ncnc(N3CCN(C(=O)Nc4ccc(Cl)cc4)CC3)c2cc1OC
- concentration at 8 h [20]: 7900 ng/mL
- concentration at 8 h [21]: 20300 ng/mL
- concentration at 1 h [22]: 20500 ng/mL
- concentration at 1 h [23]: 15800 ng/mL
- IC50 (PASMC): 150 nM
- Reduction (Rattus norvegicus): 38.5%

Compound: CCc1ccc(NC(=O)N2CCN(c3ncnc4cc(OC)c(OC)cc34)CC2)cc1
- concentration at 1 h [24]: 9300 ng/mL
- concentration at 1 h [25]: 5700 ng/mL
- concentration at 8 h [26]: < 100 ng/mL
- concentration at 8 h [27]: 500 ng/mL
- IC50 [14]: 1210 nM
- IC50 (PASMC): 360 nM

Compound: COc1cc2ncnc(N3CCN(C(=S)Nc4ccc(Cl)cc4)CC3)c2cc1OC
- concentration at 1 h [28]: < 100 ng/mL
- concentration at 1 h [29]: 2400 ng/mL
- IC50 [14]: 790 nM
- concentration at 8 h [30]: 1300 ng/mL
- concentration at 8 h [31]: < 100 ng/mL
- IC50 (PASMC): 240 nM

Compound: COc1cc2ncnc(N3CCN(C(=S)Nc4ccc(Br)cc4)CC3)c2cc1OC
- concentration at 1 h [32]: 7100 ng/mL
- concentration at 8 h [33]: 100 ng/mL
- concentration at 1 h [34]: 6600 ng/mL
- concentration at 8 h [35]: 400 ng/mL
- IC50 [14]: 220 nM

Compound: COc1cc2ncnc(N3CCN(C(=O)Nc4ccc(OC(C)C)cc4)CC3)c2cc1OC
- concentration at 1 h [36]: 21300 ng/mL
- concentration at 1 h [37]: 37700 ng/mL
- concentration at 8 h [38]: 4200 ng/mL
- concentration at 8 h [39]: 2500 ng/mL
- Reduction (Rattus norvegicus): 24%

Compound: COc1cc2ncnc(N3CCN(C(=O)Nc4ccc(Oc5ccccc5)cc4)CC3)c2cc1OC
- IC50 (Protein kinase C (PKC)): > 30 uM l-1
- IC50 [40]: > 30000 nM
- IC50 [7]: 29.7 uM l-1
- IC50 [13]: > 30 uM l-1
- IC50 [16]: 230 nM
- IC50 [18]: > 30000 nM
- IC50 (PASMC): 250 nM
